{"data": "Measured values collected from several papers", "medium": "plasma", "note": "Protocols differ between the studies behind these lines."}
{"SMILES": "CCOc1cc2ncc(C#N)c(Nc3ccc(OCc4ccccn4)c(Cl)c3)c2cc1NC(=O)/C=C/[C@H]1CCCN1C", "system": "human", "conditions": "oral, 80 mg, single dose", "AUC(0-inf)": "386 ng·h/mL"}
{"SMILES": "CC(C)[C@](O)(c1ccc2cc(OC(F)F)c(OC(F)F)cc2c1)c1c[nH]nn1", "system": "female human", "conditions": "oral, 750 mg, single dose", "AUC(0-inf)": "84600 ng·h/mL"}
{"SMILES": "CC(C)(Sc1ccncc1-c1ccc(C#N)c2ccccc12)C(=O)O", "system": "male human", "conditions": "oral, 5 mg, single dose, fed, healthy volunteers", "AUC(0-inf)": "92.8 ng·h/mL"}
{"SMILES": "CN(C)CCCNC(=O)/C(=C/CCCCC(=O)NO)COc1cccc2ccccc12", "system": "human", "conditions": "intravenous, 312.5 mg/m², single dose", "AUC(0-inf)": "72600 ng·h/mL"}
{"SMILES": "CO[C@H]1CC[C@H](N2C(=O)CNc3ncc(-c4ccc(C(C)(C)O)nc4)nc32)CC1", "system": "human", "conditions": "oral, 15 mg, patients", "AUC(0-inf)": "378 ng·h/mL"}
{"SMILES": "COc1ccc(-n2nc(C(N)=O)c3c2C(=O)N(c2ccc(N4CCCCC4=O)cc2)CC3)cc1", "system": "human", "conditions": "oral, 10 mg, single dose, healthy volunteers", "AUC(0-inf)": "2530 ng·h/mL"}
{"SMILES": "CCCOc1ccc([C@H]2CNC(=O)N2c2ccc3[nH]cnc3c2)cc1", "system": "human", "conditions": "oral, 200 mg, single dose, fed, healthy volunteers", "AUC(0-inf)": "2310 ng·h/mL"}
{"SMILES": "Cn1cc(-c2ccc(S(=O)(=O)[C@@H]3C[C@@H](C(=O)NC4(C#N)CC4)N(C(=O)C4(C(F)(F)F)CC4)C3)c(C(F)(F)F)c2)cn1", "system": "human", "conditions": "oral, 100 mg, single dose, fed", "AUC(0-inf)": "12600 ng·h/mL"}
{"SMILES": "COc1ccc(-n2nc(C(N)=O)c3c2C(=O)N(c2ccc(N4CCCCC4=O)cc2)CC3)cc1", "system": "male human", "conditions": "oral, 50 mg, single dose", "AUC(0-inf)": "4740 ng·h/mL"}
{"SMILES": "O=C(Nc1c(Cl)cncc1Cl)c1ccc(OC(F)F)c(OCC2CC2)c1", "system": "human", "conditions": "oral, 0.375 mg, single dose, fasted", "AUC(0-inf)": "48.7 ng·h/mL"}
{"SMILES": "COc1ccc2[nH]c([S+]([O-])Cc3ncc(C)c(OC)c3C)nc2c1 (stereo not drawn)", "system": "male human", "conditions": "oral, 100 µg", "AUC(0-inf)": "2.46 ng·h/mL"}
{"SMILES": "O=C(/C=C/c1cccc(S(=O)(=O)Nc2ccccc2)c1)NO", "system": "human", "conditions": "intravenous, 1800 mg/m², patients", "AUC(0-inf)": "55200 ng·h/mL"}
{"SMILES": "CC(C)(O)c1ccccc1-c1ccc2[nH]c(/C=C/c3ccc(C(F)(F)F)cc3)nc2c1", "system": "male human", "conditions": "oral, 50 mg, single dose, fasted, healthy volunteers", "AUC(0-inf)": "7820 ng·h/mL"}
{"SMILES": "CS(=O)(=O)CCC#N", "system": "human", "conditions": "oral, 300 mg, single dose, fasted", "AUC(0-inf)": "327000 ng·h/mL"}
{"SMILES": "CCc1cnn2c(NCc3ccc[n+]([O-])c3)cc(N3CCCC[C@H]3CCO)nc12", "system": "human", "conditions": "intravenous, 9 mg/m², patients", "AUC(0-inf)": "796 ng·h/mL"}
{"SMILES": "CC(C)n1cc(C#N)c2cc(-n3cc(C(=O)O)cn3)ccc21", "system": "human", "conditions": "oral, 50 mg, single dose, fasted, healthy volunteers", "AUC(0-inf)": "7120 ng·h/mL"}
{"SMILES": "CC(=O)Oc1ccccc1C(=O)O", "system": "human", "conditions": "oral, 650 mg, healthy volunteers", "AUC(0-inf)": "7690 ng·h/mL"}
{"SMILES": "C[C@@]1(c2cc(NC(=O)c3ccc(C#N)cn3)ccc2F)C=CSC(N)=N1", "system": "human", "conditions": "oral, 10 mg, single dose", "AUC(0-inf)": "1040 ng·h/mL"}
{"SMILES": "COc1ccc([C@@H]2CN(C(=O)[C@@H](O)CO)C[C@@]2(C)[C@@H](C)O)cc1OC1CN(c2ccc(C)cn2)C1", "system": "human", "conditions": "oral, 5 mg, single dose, healthy volunteers", "AUC(0-inf)": "1850 ng·h/mL"}
{"SMILES": "FC(F)(F)c1ccc(CNc2ccc(Cc3c[nH]c4ncc(Cl)cc34)cn2)cn1", "system": "male human", "conditions": "oral, 400 mg, single dose, healthy volunteers", "AUC(0-inf)": "61300 ng·h/mL"}
{"SMILES": "CCc1nc2c(C)cc(N3CCN(CC(=O)N4CC(O)C4)CC3)cn2c1N(C)c1nc(-c2ccc(F)cc2)c(C#N)s1", "system": "human", "conditions": "oral, 300 mg, single dose, fed, healthy volunteers", "AUC(0-inf)": "14900 ng·h/mL"}
